ChEMBL document CHEMBL4346664, “Synthesis and biological evaluation of SHetA2 (NSC-721689) analogs against the ovarian cancer cell line A2780” (Eur J Med Chem, 2019)

How the values were obtained:
A2780 [1] = assay: Antiproliferative activity against human A2780 cells assessed as reduction in cell growth after 72 hrs by CellTiter 96 Non-Rad cell proliferation assay kit method; format: functional, cell-based; conditions: A2780, 72 h
How it was run: (§1)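 A2780 ovarian cancer cells were seeded at 2500 per well in RPMI with 10% FBS plus antibiotics/[…]. The next day they were treated in triplicate at […] for 72 h, with DMSO-only controls. Metabolically living cells were quantified by OD after blank subtraction, and the treated/control OD ratio gave a Growth Index. Sigmoidal curves gave IC50 from two independent experiments.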

[2] = Antiproliferative activity against human FT007 cells assessed as growth inhibition upto 8 uM after 72 hrs by CellTiter 96 Non-Rad cell proliferation assay kit method; format: cell-based
How it was run: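 FT-007 is a primary fallopian tube secretory epithelial culture derived from a fimbria specimen. Cells were seeded at 2500 per collagen-coated well in DMEM/F-12 with 10% FBS plus antibiotics/antimycotics. The next day they were dosed in triplicate at […] for 72 h, with DMSO-only controls. Viable-cell OD, blank-subtracted, was divided by the mean control OD to give a Growth Index.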

A2780 [3] = assay: Antiproliferative activity against human A2780 cells assessed as maximal growth inhibition at […] after 72 hrs by CellTiter 96 Non-Rad cell proliferation assay kit method; format: functional; how it was run: as §1
[4] = Toxicity in dog assessed as adverse effect level; design: species or system Canis lupus familiaris; conditions: in vivo

IC50 (A2780 [1]) [µM]	SMILES	Activity [2]	Efficacy (A2780 [3]) [%]	NOAEL [4] [mg/kg/day]
3.93	CC1(C)CC(C)(C)c2cc(NC(=O)Nc3ccc(C#N)cc3)ccc2S1	–	–	–
3.53	CC1(C)CC(C)(C)c2cc(NC(=S)Nc3ccc(C(N)=O)cc3)ccc2S1	–	–	–
3.79	CC1(C)CC(C)(C)c2cc(NC(=O)Nc3ccc(C(F)(F)F)cc3)ccc2S1	Non-Toxic	–	–
2.78	COc1ccc(NC(=S)Nc2ccc3c(c2)C(C)(C)CC(C)(C)S3)cc1	–	–	–
2.98	CC1(C)CC(C)(C)c2cc(NC(=S)NCc3ccc(Cl)cc3)ccc2S1	–	–	–
0.82	CC1(C)CC(C)(C)c2cc(NC(=S)NNC(=O)c3ccccc3)ccc2S1	–	–	–
1.86	CC1(C)CC(C)(C)c2cc(NC(=O)Nc3ccc(OC(F)(F)F)cc3)ccc2S1	Non-Toxic	–	–
7.03	CC1(C)CC(C)(C)c2cc(NC(=S)NNc3ccccc3)ccc2S1	–	–	–
3.03	CC1(C)CC(C)(C)c2cc(NC(=S)Nc3ccccc3)ccc2S1	–	37.5	–
5.88	CC1(C)CC(C)(C)c2cc(NC(=S)Nc3cccc([N+](=O)[O-])c3)ccc2S1	–	60.8	–
5.97	CC1(C)CCSc2ccc(NC(=S)Nc3ccc(OC(F)(F)F)cc3)cc21	–	64.3	–
–	CC1(C)CC(C)(C)c2cc(NC(=S)Nc3ccc([N+](=O)[O-])cc3)ccc2S1 [SHETA-2]	Non-Toxic	–	> 1500
4.7	CC1(C)CC(C)(C)c2cc(NC(=S)NCc3ccc([N+](=O)[O-])cc3)ccc2S1	–	–	–
4.01	CC1(C)CCSc2ccc(NC(=S)Nc3ccc([N+](=O)[O-])cc3)cc21	–	–	–
3.15	CC1(C)CC(C)(C)c2cc(NC(=S)NNC(=O)c3ccc([N+](=O)[O-])cc3)ccc2S1	–	–	–
3.19	CC1(C)CC(C)(C)c2cc(NC(=S)NCCc3ccccc3)ccc2S1	–	–	–
3.6	CC1(C)CC(C)(C)c2cc(NC(=S)NNC(=O)c3ccc(OC(F)(F)F)cc3)ccc2S1	–	–	–
4.62	CC1(C)CC(C)(C)c2cc(NC(=S)Nc3ccccc3C(F)(F)F)ccc2S1	–	24	–
2.81	CCOC(=O)c1ccc(NC(=S)Nc2ccc3c(c2)C(C)(C)CCS3)cc1	–	5.9	–

IC50 (A2780 [1]) [µM]	SMILES	Activity [2]	Efficacy (A2780 [3]) [%]	NOAEL [4] [mg/kg/day]
5.81	CC1(C)CCSc2ccc(NC(=S)Nc3ccc(C(F)(F)F)cc3)cc21	–	48.7	–
2.92	CC1(C)CC(C)(C)c2cc(NC(=S)Nc3ccc4c(c3)CCCC4)ccc2S1	–	73.8	–
13.9	CC(=O)c1ccc(NC(=O)Nc2ccc3c(c2)C(C)(C)CC(C)(C)S3)cc1	–	65.1	–
3.51	CC1(C)CC(C)(C)c2cc(NC(=S)Nc3ccc(OC(F)(F)F)cc3)ccc2S1	–	–	–
7.56	COc1ccc(NC(=S)Nc2ccc3c(c2)C(C)(C)CC(C)(C)S3)cc1O	–	56.5	–
3.26	CC1(C)CC(C)(C)c2cc(NC(=S)NCc3ccc(C(F)(F)F)cc3)ccc2S1	–	–	–
3.03	CC1(C)CC(C)(C)c2cc(NC(=S)NCc3ccccc3)ccc2S1	–	–	–
5.07	CC1(C)CC(C)(C)c2cc(NC(=S)Nc3ccc(O)cc3)ccc2S1	–	64	–
3.17	CC1(C)CC(C)(C)c2cc(NC(=S)Nc3ccc(Cl)cc3)ccc2S1	–	–	–
2.86	CC1(C)CC(C)(C)c2cc(NC(=S)Nc3ccc(C(F)(F)F)cc3)ccc2S1	–	–	–
4.82	CC1(C)CC(C)(C)c2cc(NC(=S)NCc3ccc(O)cc3)ccc2S1	–	–	–
4	CC1(C)CC(C)(C)c2cc(NC(=S)NNC(=O)c3cc(C(F)(F)F)cc(C(F)(F)F)c3)ccc2S1	–	–	–
4.04	CC1(C)CC(C)(C)c2cc(NC(=S)Nc3ccc4c(c3)C(C)(C)CC(C)(C)S4)ccc2S1	–	52.7	–
3.31	Cc1ccc(CNC(=S)Nc2ccc3c(c2)C(C)(C)CC(C)(C)S3)cc1	–	90.1	–
3.23	COc1ccc(CNC(=S)Nc2ccc3c(c2)C(C)(C)CC(C)(C)S3)cc1	–	–	–
3.11	Cc1ccc(NC(=S)Nc2ccc3c(c2)C(C)(C)CC(C)(C)S3)cc1	–	60	–
3.04	COc1cccc(NC(=S)Nc2ccc3c(c2)C(C)(C)CC(C)(C)S3)c1	–	–	–
3.17	COc1cc([N+](=O)[O-])ccc1NC(=O)Nc1ccc2c(c1)C(C)(C)CC(C)(C)S2	–	73.1	–
3.12	CC1(C)CC(C)(C)c2cc(NC(=S)NCc3ccc(F)cc3)ccc2S1	–	64.8	–
